Values after ≈ are worked out from the molar mass of the structure shown.
Assays:
[1] = system: HL-60; assay: Cytotoxicity against human HL60 cells after 72 hrs by MTT assay; assay type: functional, cell-based; details: HL-60, 72 h
How it was run: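 HL-60 leukemia cells seeded in 96-well plates, held 24 h at 37 °C in 5% CO2/air, then given sample in EtOH-H2O (1:1) to final 0.1-20 µg/mL; solvent alone for controls. Exposure 72 h, then MTT for 4 h at 37 °C; cells and formazan pelleted, formazan dissolved in DMSO, A550 read. Triplicate; IC50 = concentration cutting viable cell number by 50%.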

[2] = system: HSC-2; assay: Cytotoxicity against human HSC2 cells after 24 hrs by MTT assay; assay type: functional, cell-based; details: HSC-2, 24 h
How it was run: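 HSC-2 monolayers kept in DMEM with 10% heat-inactivated FBS at 37 °C, 5% CO2. Trypsinized cells plated, grown 24 h, PBS-washed, exposed 24 h with or without compound. After PBS wash, 0.2 mg/mL MTT in DMEM/10% FBS for 4 h; cells lysed in DMSO and absorbance taken as relative viable cell number. IC50 reported.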

Structure (SMILES)	IC50 [1]	IC50 [2]
CC(C)CC[C@H](O)[C@@H](C)[C@H]1[C@@H](O[C@@H]2O[C@@H](C)[C@H](O)[C@@H](O)[C@H]2O)C[C@H]2[C@@H]3CC=C4C[C@@H](O)C[C@@H](O[C@@H]5O[C@@H](C)[C@H](O)[C@@H](O)[C@H]5O)[C@]4(C)[C@H]3CC[C@]12C	> 10 mg/L	> 100 mg/L
C[C@@H]1CC[C@@]2(OC1)O[C@H]1C[C@H]3[C@@H]4CC=C5C[C@@H](O)C[C@@H](O[C@@H]6OC[C@H](O)[C@H](O)[C@H]6O[C@@H]6O[C@@H](C)[C@H](O)[C@@H](O)[C@H]6O)[C@]5(C)[C@H]4CC[C@]3(C)[C@H]1[C@@H]2C	2.2 mg/L (≈ 3.1 µM)	19.9 mg/L (≈ 28.1 µM)
COc1cc([C@@H]2c3cc4c(cc3[C@@H](O[C@@H]3O[C@@H]5CO[C@@H](C)O[C@H]5[C@H](O)[C@H]3O)[C@H]3COC(=O)[C@H]23)OCO4)cc(OC)c1O [ETOPOSIDE]	0.23 mg/L (≈ 0.391 µM)	24.4 mg/L (≈ 41.5 µM)
C[C@@H]1CC[C@@]2(OC1)O[C@H]1C[C@H]3[C@@H]4CC[C@H]5C[C@@H](O)C[C@@H](O[C@@H]6O[C@H](CO)[C@@H](O)[C@H](O)[C@H]6O)[C@]5(C)[C@H]4CC[C@]3(C)[C@H]1[C@@H]2C	1.6 mg/L (≈ 2.69 µM)	34.6 mg/L (≈ 58.2 µM)
CC(=O)OC[C@H]1O[C@@H](O[C@H]2C[C@H]3[C@@H]4CC[C@H]5C[C@@H](O)C[C@@H](O[C@@H]6O[C@@H](C)[C@H](O)[C@@H](O)[C@H]6O)[C@]5(C)[C@H]4CC[C@]3(C)[C@H]2[C@H](C)[C@@H](O)CCC(C)C)[C@H](O)[C@@H](O)[C@@H]1O	5.3 mg/L (≈ 6.73 µM)	> 100 mg/L
COc1cc(C(=O)OC[C@H]2O[C@@H](O[C@@H]3C[C@H](O)C[C@@H]4CC[C@H]5[C@@H]6C[C@H](O[C@@H]7O[C@H](CO)[C@@H](O)[C@H](O)[C@H]7O)[C@H]([C@H](C)[C@@H](O)CCC(C)C)[C@@]6(C)CC[C@@H]5[C@]43C)[C@H](O)[C@@H](O)[C@@H]2O)cc(OC)c1OC	5 mg/L (≈ 5.23 µM)	> 100 mg/L
CC(C)=CC[C@H](O)[C@@H](C)[C@H]1[C@@H](O[C@@H]2O[C@@H](C)[C@H](O)[C@@H](O)[C@H]2O)C[C@H]2[C@@H]3CC[C@H]4C[C@@H](O)C[C@@H](O[C@@H]5O[C@@H](C)[C@H](O)[C@@H](O)[C@H]5O)[C@]4(C)[C@H]3CC[C@]12C	> 10 mg/L	> 100 mg/L
COc1cc(C(=O)OC[C@H]2O[C@@H](O[C@@H]3C[C@H](O)C[C@@H]4CC[C@H]5[C@@H]6C[C@H](O[C@@H]7O[C@H](CO)[C@@H](O)[C@H](O)[C@H]7O)[C@H]([C@H](C)[C@@H](O)CC=C(C)C)[C@@]6(C)CC[C@@H]5[C@]43C)[C@H](O)[C@@H](O)[C@@H]2O)cc(OC)c1OC	> 10 mg/L	> 100 mg/L
CC(C)=CC[C@H](O)[C@@H](C)[C@H]1[C@@H](O[C@@H]2O[C@@H](C)[C@H](O)[C@@H](O)[C@H]2O)C[C@H]2[C@@H]3CC=C4C[C@@H](O)C[C@@H](O[C@@H]5O[C@@H](C)[C@H](O)[C@@H](O)[C@H]5O)[C@]4(C)[C@H]3CC[C@]12C	5.1 mg/L (≈ 7.04 µM)	> 100 mg/L
CC(=O)OC[C@H]1O[C@@H](O[C@H]2C[C@H]3[C@@H]4CC[C@H]5C[C@@H](O)C[C@@H](O[C@@H]6O[C@@H](C)[C@H](O)[C@@H](O)[C@H]6O)[C@]5(C)[C@H]4CC[C@]3(C)[C@H]2[C@H](C)[C@@H](O)CCC(C)C)[C@H](O)[C@@H](O)[C@@H]1O[C@@H]1OC[C@](O)(CO)[C@H]1O	> 10 mg/L	> 100 mg/L
C[C@@H]1CC[C@@]2(OC1)O[C@H]1C[C@H]3[C@@H]4CC=C5C[C@@H](O)C[C@@H](O[C@@H]6OC[C@H](O)[C@H](O[C@@H]7OC[C@@H](O)[C@H](O)[C@H]7O)[C@H]6O[C@@H]6O[C@@H](C)[C@H](O)[C@@H](O)[C@H]6O)[C@]5(C)[C@H]4CC[C@]3(C)[C@H]1[C@@H]2C	1.9 mg/L (≈ 2.26 µM)	21.2 mg/L (≈ 25.2 µM)
C[C@@H]1O[C@@H](O[C@H]2[C@H](O[C@@H]3C[C@H](O)CC4=CC[C@H]5[C@@H]6C[C@@H]7O[C@]8(C[C@H](O)[C@@H](C)CO8)[C@@H](C)[C@@H]7[C@@]6(C)CC[C@@H]5[C@]43C)OC[C@H](O)[C@@H]2O[C@@H]2OC[C@@H](O)[C@H](O)[C@H]2O)[C@H](O)[C@H](O)[C@H]1O	> 10 mg/L	> 100 mg/L
C[C@@H]1O[C@@H](O[C@H]2[C@H](O[C@@H]3C[C@H](O)CC4=CC[C@H]5[C@@H]6C[C@@H]7O[C@]8(C[C@H](O)[C@@H](C)CO8)[C@@H](C)[C@@H]7[C@@]6(C)CC[C@@H]5[C@]43C)OC[C@H](O)[C@@H]2O)[C@H](O)[C@H](O)[C@H]1O	5.2 mg/L (≈ 7.17 µM)	> 100 mg/L
CC(C)CC[C@H](O)[C@@H](C)[C@H]1[C@@H](O[C@@H]2O[C@H](CO)[C@@H](O)[C@H](O)[C@H]2O)C[C@H]2[C@@H]3CC[C@H]4C[C@@H](O)C[C@@H](O[C@@H]5O[C@@H](C)[C@H](O)[C@@H](O)[C@H]5O)[C@]4(C)[C@H]3CC[C@]12C	> 10 mg/L	> 100 mg/L
CC(C)CC[C@H](O)[C@@H](C)[C@H]1[C@@H](O[C@@H]2O[C@H](CO)[C@@H](O)[C@H](O)[C@H]2O)C[C@H]2[C@@H]3CC[C@H]4C[C@@H](O)C[C@@H](O[C@@H]5O[C@H](CO)[C@@H](O)[C@H](O)[C@H]5O)[C@]4(C)[C@H]3CC[C@]12C	> 10 mg/L	> 100 mg/L
